# Calls of active or inactive are those of the source. The calls are words filed in the database; no cut-off is given here.
# Experiments:
# [1] = system: Mus musculus; assay: Analgesic activity in sc dosed mouse assessed as inhibition of AcOH-induced writhing; type: functional; conditions: Mus musculus, sc; read-out: ED50
# [2] = system: Mus musculus; assay: Analgesic activity in sc dosed mouse by hot-plate method; type: functional; conditions: Mus musculus, sc; read-out: ED50
# [3] = Acute toxicity in sc dosed mouse; type: organism-based; conditions: in vivo
# [4] = system: Oryctolagus cuniculus; assay: Narcotic antagonist activity in rabbit assessed as inhibition of morphine-induced respiratory depression up to 1 mg/kg, iv; type: functional, organism-based; parameters: dose 1 mg/kg
# In short: (§1)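 Rabbits given test compound iv; read-out is antagonism of morphine-induced respiratory depression; expressed as AD50 in mg/kg or as % antagonism at a fixed dose.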
# [5] = system: Rhesus monkey; assay: Suppression of abstinence syndrome in morphine-dependent rhesus monkey up to 6 mg/kg; type: functional, organism-based; parameters: dose 6 mg/kg; conditions: Macaca mulatta
# [6] = system: Rhesus monkey; assay: Narcotic antagonist activity in morphine-dependent rhesus monkey assessed as mild to severe abstinence at 1 to 8 mg/kg; type: functional, organism-based; conditions: Macaca mulatta
# In short: (§2)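 Compound given to nonwithdrawn morphine-dependent monkeys; scored as precipitation of abstinence syndrome, with severity graded from mild to severe over the stated dose range.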
# [7] = system: Rhesus monkey; assay: Suppression of abstinence syndrome in morphine-dependent rhesus monkey at 1 mg/kg; type: functional, organism-based; parameters: dose 1 mg/kg; conditions: Macaca mulatta
# [8] = system: Rhesus monkey; assay: Narcotic antagonist activity in morphine-dependent rhesus monkey assessed as mild to severe abstinence at 2 mg/kg; type: functional, organism-based; parameters: dose 2 mg/kg; conditions: Macaca mulatta; in short: as §2
# [9] = system: Rhesus monkey; assay: Suppression of abstinence syndrome in morphine-dependent rhesus monkey up to 16 mg/kg; type: functional, organism-based; parameters: dose 16 mg/kg; conditions: Macaca mulatta
# [10] = system: Mus musculus; assay: Analgesic activity in sc dosed mouse assessed as time duration of activity by hot-plate method; type: functional
# [11] = system: Oryctolagus cuniculus; assay: Narcotic antagonist activity in iv dosed rabbit assessed as inhibition of morphine-induced respiratory depression; type: functional; in short: as §1
# [12] = system: Rhesus monkey; assay: Narcotic antagonist activity in morphine-dependent rhesus monkey assessed as precipitation of abstinence up to 8 mg/kg; type: functional, organism-based; parameters: dose 8 mg/kg; conditions: Macaca mulatta; in short: as §2
# [13] = system: Rhesus monkey; assay: Suppression of abstinence syndrome in morphine-dependent rhesus monkey at 8 mg/kg; type: functional, organism-based; parameters: dose 8 mg/kg; conditions: Macaca mulatta
# [14] = system: Rhesus monkey; assay: Suppression of abstinence syndrome in morphine-dependent rhesus monkey up to 8 mg/kg; type: functional, organism-based; parameters: dose 8 mg/kg; conditions: Macaca mulatta
# [15] = system: Mus musculus; assay: Analgesic activity in mouse assessed as inhibition of AcOH-induced writhing up to 22.5 mg/kg, sc; type: functional, organism-based; parameters: dose 22.5 mg/kg
# [16] = system: Mus musculus; assay: Analgesic activity in mouse by hot-plate method up to 100 mg/kg, sc; type: functional, organism-based; parameters: dose 100 mg/kg
# [17] = system: Oryctolagus cuniculus; assay: Narcotic antagonist activity in rabbit assessed as inhibition of morphine-induced respiratory depression at 5 mg/kg, iv; type: functional; in short: as §1
# [18] = system: Rhesus monkey; assay: Narcotic antagonist activity in morphine-dependent rhesus monkey assessed as mild to severe abstinence at 2.5 to 20 mg/kg; type: functional, organism-based; conditions: Macaca mulatta; in short: as §2
# [19] = system: Rhesus monkey; assay: Suppression of abstinence syndrome in morphine-dependent rhesus monkey at 5 mg/kg; type: functional, organism-based; parameters: dose 5 mg/kg; conditions: Macaca mulatta
# [20] = system: Rhesus monkey; assay: Narcotic antagonist activity in morphine-dependent rhesus monkey assessed as moderate to severe abstinence at 1.5 to 12 mg/kg; type: functional, organism-based; conditions: Macaca mulatta; in short: as §2
# [21] = system: Rhesus monkey; assay: Suppression of abstinence syndrome in morphine-dependent rhesus monkey at 1.5 mg/kg; type: functional, organism-based; parameters: dose 1.5 mg/kg; conditions: Macaca mulatta
# [22] = system: Rhesus monkey; assay: Narcotic antagonist activity in morphine-dependent rhesus monkey assessed as mild to moderate abstinence at 3 to 12 mg/kg; type: functional, organism-based; conditions: Macaca mulatta; in short: as §2
# [23] = system: Rhesus monkey; assay: Suppression of abstinence syndrome in morphine-dependent rhesus monkey at 6 mg/kg; type: functional, organism-based; parameters: dose 6 mg/kg; conditions: Macaca mulatta
# [24] = system: Rhesus monkey; assay: Narcotic antagonist activity in morphine-dependent rhesus monkey assessed as mild to severe abstinence at 2 to 8 mg/kg; type: functional, organism-based; conditions: Macaca mulatta; in short: as §2
SMILES,ED50 [1] [mg/kg],ED50 [2] [mg/kg],LD50 [3] [mg/kg],Time [10] [min],AD50 [11] [mg/kg],other results
CC1N(CCc2ccccc2)C2CCCC1(c1cccc(O)c1)C2.Cl (racemic),0.61,0.3,27.6,–,–,inhibition [4]: inactive; Activity [5]: inactive
"CC(=O)Oc1cccc(C23CCCC(C2)N(C)C3C)c1 (single isomer, unassigned; (+))",–,–,–,–,–,Activity [6]: Active; Activity [7]: inactive
COc1cccc(C23CCCC(C2)N(CCCC(=O)c2ccc(F)cc2)C3)c1.Cl (racemic),3,4.2,> 225,–,–,Activity [8]: inactive; Activity [9]: inactive
CN1CC2(c3cccc(O)c3)CCCC1C2 (racemic),12.3,14.3,133,137,3.1,Activity [12]: inactive; Activity [13]: inactive
CC1N(CC2CC2)C2CCCC1(c1cccc(O)c1)C2.Cl (racemic),2.2,5.8,59.8,–,0.1,Activity [14]: inactive
Br.C[C@@H]1N(C)[C@@H]2CCC[C@@]1(c1cccc(O)c1)C2,–,–,82.7,–,–,Activity [15]: inactive; Activity [16]: inactive; inhibition in vivo at 5 mg/kg [17]: 48%; Activity [18]: Active; Activity [19]: inactive
Br.C[C@H]1N(C)[C@H]2CCC[C@]1(c1cccc(O)c1)C2,1.2,2.9,123,148.6,–,inhibition in vivo at 5 mg/kg [17]: 42%; Activity [20]: Active; Activity [21]: inactive
CN1C[C@]2(c3cccc(O)c3)CCC[C@H]1C2,3.7,3.6,90.7,140,4.1,Activity [22]: Active; Activity [23]: inactive
CC1N(C)C2CCCC1(c1cccc(O)c1)C2 (racemic; 8),–,–,–,–,–,Activity [24]: Active; Activity [7]: inactive
